Hck Nef HTS – blocks Nef-activated human Hck kinase; P08631; Recombinant Hck-YEEI plus Nef, Z-Lyte FRET kinase assay; inhibition, % at 20 µM; 220,000 tested, 0.68% active; AID 463187;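 active means Hck-Nef kinase inhibition above about 50%, limit read from the data; inactive means inhibition below that limit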;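 further: 0% = DMSO with Hck plus Nef and 100% = Hck alone without Nef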
L929 necroptosis – L929 zVAD cell death inhibition. L929 zVAD necroptosis rescue, ATP luminescence, 24 h; with zVAD 60 µM. viability rescue, % at 10 µM. 220,000 tested, 0.38% active. AID 1377;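 active means activation, scaled between plate controls, above about 75%, limit read from the data; inactive means activation under that limit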;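 further: 0% = zVAD with DMSO and 100% = DMSO alone without zVAD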
Runt-SMMHC FRET – blocks binding of human RUNX1 Runt domain to CBFb-SMMHC. Q01196+Q13951. Cerulean-Runt/Venus-CBFb-SMMHC FRET ratio 530/480, 1 h. inhibition, % at 20 µM. 220,000 tested, 0.74% active. AID 1434;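 active means mean inhibition across duplicate retests at 20 µM reaching about 50%, limit read from the data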;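 further: 0% = DMSO wells and 100% = wells with excess untagged CBFb-SMMHC; inhibitors lower the FRET ratio by blocking Runt binding to CBFb-SMMHC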
Target sequence (Q01196 whole entry, looked up, the tested form may be a part): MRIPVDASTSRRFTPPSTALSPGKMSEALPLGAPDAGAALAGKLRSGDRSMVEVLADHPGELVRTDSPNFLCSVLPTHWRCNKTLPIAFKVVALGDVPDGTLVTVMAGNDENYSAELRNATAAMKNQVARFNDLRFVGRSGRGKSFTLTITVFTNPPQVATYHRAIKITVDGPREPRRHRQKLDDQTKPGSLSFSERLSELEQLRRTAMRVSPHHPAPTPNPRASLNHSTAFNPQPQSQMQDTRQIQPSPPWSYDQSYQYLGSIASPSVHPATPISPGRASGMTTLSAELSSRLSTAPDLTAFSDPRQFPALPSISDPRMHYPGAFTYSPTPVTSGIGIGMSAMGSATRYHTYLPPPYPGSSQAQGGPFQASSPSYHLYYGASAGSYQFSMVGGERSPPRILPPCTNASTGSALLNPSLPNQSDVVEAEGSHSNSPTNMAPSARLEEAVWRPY
Target sequence (Q13951 whole entry, looked up, the tested form may be a part): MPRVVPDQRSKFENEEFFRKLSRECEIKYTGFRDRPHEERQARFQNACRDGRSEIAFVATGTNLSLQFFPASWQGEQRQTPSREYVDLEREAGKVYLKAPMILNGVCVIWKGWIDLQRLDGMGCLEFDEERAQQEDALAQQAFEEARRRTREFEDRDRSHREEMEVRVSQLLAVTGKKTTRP
Runt-CBFb FRET – inhibitors of human RUNX1 Runt domain binding to CBFb. Cerulean-Runt/Venus-CBFb FRET ratio 530/480, 1 h. Q01196+Q13951. 220,000 tested, 0.46% active. inhibition, % at 20 µM. AID 1496;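 active means inhibition over about 50% at 20 µM in the single-dose screen, limit read from the data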;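 further: 0% = DMSO wells and 100% = excess unlabeled CBFb competitor control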
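Doses: 20 µM compound in 1% DMSO | Material: Cerulean-labeled Runt domain protein | Amount: Each fluorescent fusion protein 100 nM | Schedule: Two 1 h room-temperature incubations shielded from light | Measured by: FRET fluorescence | Evaluation: Loss of energy transfer signal | Controls: Unlabeled CBFb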
RanGTP-Imp inh – inhibitors of RanGTP-importin-beta interaction, primary screen, biochemical, FRET, CFP-Ran, YFP-importin-beta, homogeneous | inhibition, % (test concentration not listed) | AID 2216 | cell-free CFP-Ran/YFP-importin-beta FRET ratio | 300,000 tested, 1.1% active;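 active means more than half of the replicate wells show a fall in the fluorescence ratio signal beyond about 16%, limit read from the data, passing the limit was not always enough; inconclusive means exactly half of the replicate wells pass the set limit; inactive means fewer than half of replicates pass the limit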;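 further: 0% = DMSO wells and 100% = Ran loaded with GDP instead of GTP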
TNF death inh – TNF-alpha cell death inhibition in Jurkat FADD-/- cells; AID 463075; activation (protection from cell death), % at 10 µM; Jurkat FADD-/- TNF necroptosis rescue, ATP luminescence, 24 h; 0 = TNF only, 100 = no-TNF cells; 220,000 tested, 0.068% active;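 active means activation, meaning protection from cell death, of at least 50% relative to plate controls; inactive means activation below 50%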;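 further: necroptosis triggered by 40 ng/mL TNF-alpha added together with compound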
Starred values were filed as active, the others as inactive; ? = inconclusive; . = not tested or not shown. Compounds with a hit are over-represented: about 2.1% of the library has one in this group of screens.

SMILES | Hck Nef HTS | L929 necroptosis | Runt-SMMHC FRET | Runt-CBFb FRET | RanGTP-Imp inh | TNF death inh
CCOC(=O)c1cc2c(=O)n3ccccc3nc2n(C(C)C)c1=NC(=O)c1c(-c2c(F)cccc2Cl)noc1C | 15 | 2 | 63* | 101* | 90* | -3
O=C(c1cccc(-n2cccc2)c1)N1CCN(S(=O)(=O)c2c(F)cccc2F)CC1 | . | . | . | . | -2 | .
N=c1c(C(=O)NCc2ccccc2)cc2c(=O)n3ccccc3nc2n1Cc1ccco1 | -21 | -2 | . | 20 | 78* | -15
CCCCC(CC)C(=O)Nc1ccc(C)c(O)c1 (stereo unspecified) | 16 | 34 | -2 | 0 | -3 | -1
CC(=O)C1=C(S(=O)(=O)c2ccc(C)cc2)CS(=O)(=O)C1 | -73 | 0 | 19 | 34 | -1 | 0
CCCCN(C)CCCNC(=O)C1(O)c2ccccc2NC(=O)N1c1ccc(Cl)cc1 (stereo unspecified) | . | . | . | . | -1 | .
COC(CNC(=O)c1cc(Sc2nnc(C)s2)nc2ccccc12)OC | 1 | 20 | -3 | 1 | 2 | 3
O=C1C2CC=CCC2C(=O)N1c1ncn[nH]1 (stereo unspecified) | 9 | -1 | -8 | 0 | 39* | 0
CCc1ccc2nc3nc(C)cc(C)c3c(N)c2c1 | 21 | 1 | 44 | 10 | 149* | -2
CC(=O)Nc1ccc(S(=O)(=O)C(C#N)c2nc3ccccc3nc2NCCCO)cc1 (stereo unspecified) | 165* | 1 | 18 | 14 | 4 | 0
Cc1cccc(N2C(=O)c3cccc4c(N(C)CCO)ccc(c34)C2=O)c1 | -5 | 0 | -230 | -211 | -164 | -1
O=C1NN(c2ccccc2)C(=O)/C1=C\c1ccccc1 | . | . | . | . | -9 | .
COc1ccc(CNC(=O)CCCNS(=O)(=O)c2cccc3nonc23)cc1 | -1 | 4 | 0 | -1 | 63* | 3
Cc1ccc(CN2CCN(Cc3cnc(C)s3)CC2CCO)o1 (stereo unspecified) | 6 | 0 | 0 | 3 | 7 | 0
O=c1cc(-c2ccccc2)[nH]n1-c1nc2ccccc2[nH]1 | 1 | 0 | 17 | 12 | 26* | -13
CCCN(CCC)c1ccc(/C=C/c2ccc3cc(OCC)ccc3n2)cc1 | -67 | 0 | 82 | -20 | 21* | 0
Cc1ccc(C(=O)N/C(=C\c2ccc(Br)cc2)c2nc(=S)[nH][nH]2)cc1 | 1 | 0 | 7 | 1 | 28* | -16
CCc1ccc(C(=O)NCc2cnn(C)c2)s1 | 12 | 3 | -5 | 1 | 4 | -1
CC1CCC(NC(=O)CCNC(=O)c2ccccc2)CC1 (stereo unspecified) | -2 | 0 | 0 | 0 | -3 | 1
Cc1cc(/C=C2\SC(=S)NC2=O)c(C)n1-c1ccccc1 | 53* | 1 | 17 | 26 | 9 | -1
Nc1nc2ncc(CNc3ccc(C(=O)N[C@@H](CCC(=O)O)C(=O)O)cc3)nc2c(=O)[nH]1 | . | . | . | . | 4 | .
Cc1nc2ccccc2c(=O)n1NC(=O)c1ccc([N+](=O)[O-])cc1 | 7 | -1 | -1 | 1 | 3 | 0
Cc1cc(C)n(S(=O)(=O)c2ccc(C)c(C)c2)n1 | . | . | . | . | 1 | .
CCCn1c(-c2cccs2)nc2nc3ccccc3nc21 | 47 | 0 | 131* | 40 | 5 | -2
Cc1nc(-c2ccc(NC(=O)c3ccc(Br)o3)cc2)cs1 | . | . | . | . | -4 | .
SMILES | Hck Nef HTS | L929 necroptosis | Runt-SMMHC FRET | Runt-CBFb FRET | RanGTP-Imp inh | TNF death inh
Cn1c(/C(C#N)=C/c2ccc(O)cc2)nc2ccccc21 | -17 | 1 | -3 | 13 | 28* | -6
O=C(OCc1ccccc1)N1CCc2ccccc21 | . | . | . | . | -1 | .
Clc1ccc(N2N=C(c3cccs3)CC2c2ccco2)cc1 (stereo unspecified) | 22 | 0 | 91* | . | 10 | -2
CCN(CC)c1ccc2cc(C(N)=O)c(=N)oc2c1 | 22 | 5 | 92* | 20 | 151* | -2
COc1ccccc1C(=O)Nc1ccnn1C1CCN(C(C)CSC)CC1 (stereo unspecified) | . | . | . | . | 23* | .
COCCn1c(N)c(C(=O)OCc2ccccc2)c2nc3ccccc3nc21 | 25 | 1 | 65* | 17 | 18* | -4
CC(=O)NS(=O)(=O)c1ccc(NC(=O)CSc2ccc(C)cc2)cc1 | 0 | 2 | -1 | 5 | -3 | -3
CS(=O)(=O)c1ccc2nc(NC(=O)c3ccc(S(=O)(=O)NCC4CCCO4)cc3)sc2c1 (stereo unspecified) | 26 | 32 | -1 | 2 | 0 | 0
CCOC(=O)c1cc2c(=O)n3cccc(C)c3nc2n(CCCOC)c1=NC(=O)c1cccnc1 | 28 | 0 | 12 | 110* | 129* | -8
CCN(CC)c1ccc(/C=C(\C#N)c2ccccn2)cc1 | 29 | 2 | -45 | -21 | 45* | -8
CC1(C)CC(=O)C2=C(C1)N(CCN1CCOCC1)C1=C(C(=O)CC(C)(C)C1)C2c1cccc(F)c1 | 39 | -1 | 78* | 63* | 130* | -1
Cc1ccc(/C=C\c2nccc3c2[nH]c2ccccc23)cc1 | 59* | 6 | 28 | 10 | -3 | 1
CCN(CC)c1ccc2cc(C(N)=O)c(=O)oc2c1 | 123* | 0 | 95* | 4 | 153* | -4
CNC(=O)c1c(NC(=O)c2ccc(S(=O)(=O)N3CCCC3)cc2)sc2c1CCN(C(C)C)C2 | . | . | . | . | 13 | .
Cn1c(N)c(S(=O)(=O)N2CCN(c3ccccc3Cl)CC2)c(=O)n(C)c1=O | . | . | . | . | 26* | .
CS(=O)(=O)c1ccc2nc(NC(=O)Nc3cccc(Cl)c3)sc2c1 | 1 | 83* | -10 | -3 | 0 | -7
CC(=O)N=c1c(C#N)cc2c(=O)n3cccc(C)c3nc2n1CCCOC(C)C | 33 | 1 | 82* | 115* | 111* | -1
COc1ccc(OCc2nc(-c3ccc(F)c(F)c3)cs2)cc1 | 1 | 0 | -1 | -3 | 3 | 1
COC(=O)C1=CN(C2CC2)C=C(C(=O)OC)C1c1ccccc1OC | 49 | -1 | 38 | 105* | 32* | -1
CCC(CC)C(=O)Nc1cccc(C(=O)Nc2nccs2)c1 | 1 | 67 | 1 | 0 | 1 | 3
Cc1ccc(SC[C@H](Cc2ccccc2)N2CC[C@@H](NC(=O)OCc3ccccc3)CCC2=O)cc1 | . | . | . | . | 1 | .
CCn1nc(NC(=O)c2ccccc2)c2cc3cccc(C)c3nc21 | 41 | 3 | 86* | 62* | 69* | 2

High-throughput results from PubChem.
